{"source": "ChEMBL document CHEMBL3853331", "about": "“Preparation, Antiepileptic Activity, and Cardiovascular Safety of Dihydropyrazoles as Brain-Penetrant T-Type Calcium Channel Blockers” (J Med Chem, 2016)", "key": {"[1]": {"target": "T1, Voltage-dependent T-type calcium channel subunit alpha-1I (Homo sapiens, UniProt Q9P0X4)", "experiment": "Inhibition of human T-type calcium channel Cav3.3 expressed in CHO cells assessed as inhibition of calcium tail current at -60 mV holding potential measured after 150 secs by QPatch assay", "format": "cell-based", "outline": "(§1)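 CHO cells stably expressing human Cav3.1, Cav3.2 or Cav3.3, automated QPatch recording. 3-ms depolarization to +20 mV from a holding potential of -90 or -60 mV. Ca2+ tail current measured at -60 mV. Cs-glutamate internal and TEA-Cl external solution with 5 mM Ca2+. Effect read 150 s after application.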"}, "[2]": {"target": "Voltage-dependent L-type calcium channel subunit alpha-1C (Homo sapiens, UniProt Q13936)", "experiment": "Inhibition of recombinant […] calcium channel Cav1.2 (unknown origin) expressed in HEK293 cells assessed as inhibition of Kcl-induced calcium influx preincubated for 3 mins prior CaCl2 addition by Fluo-4-AM dye-based FLIPR assay", "format": "cell-based", "outline": "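HEK293 cells stably expressing the channel, seeded overnight and loaded 1 h at 37°C with 3 µM Fluo-4-AM. Compounds given as a 3-fold dilution series from 10 µM to 0.05 nM and incubated 3 min. For T-type channels, dilutions in TEAC buffer and stimulation with 10 mM final CaCl2. For Cav1.2, dilutions in assay buffer and stimulation with 20 mM final KCl. IC50 from area under the fluorescence trace against vehicle; mean of at least two experiments.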"}, "MDR1": {"test_system": "MDR1", "experiment": "Apparent permeability across basolateral to apical side in MDCK cells expressing MDR1 (unknown origin) at 1 uM", "format": "ADME, cell-based, Canis lupus familiaris", "settings": "dog", "outline": "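MDR1-transfected MDCK cell monolayers. Compound tested at 1 µM. Apparent permeability measured in both directions, apical to basolateral and basolateral to apical. Efflux ratio taken from the two directional permeabilities.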"}, "[3]": {"target": "T2, Voltage-dependent T-type calcium channel subunit alpha-1G (Homo sapiens, UniProt O43497)", "T2 sequence (O43497 whole entry)": "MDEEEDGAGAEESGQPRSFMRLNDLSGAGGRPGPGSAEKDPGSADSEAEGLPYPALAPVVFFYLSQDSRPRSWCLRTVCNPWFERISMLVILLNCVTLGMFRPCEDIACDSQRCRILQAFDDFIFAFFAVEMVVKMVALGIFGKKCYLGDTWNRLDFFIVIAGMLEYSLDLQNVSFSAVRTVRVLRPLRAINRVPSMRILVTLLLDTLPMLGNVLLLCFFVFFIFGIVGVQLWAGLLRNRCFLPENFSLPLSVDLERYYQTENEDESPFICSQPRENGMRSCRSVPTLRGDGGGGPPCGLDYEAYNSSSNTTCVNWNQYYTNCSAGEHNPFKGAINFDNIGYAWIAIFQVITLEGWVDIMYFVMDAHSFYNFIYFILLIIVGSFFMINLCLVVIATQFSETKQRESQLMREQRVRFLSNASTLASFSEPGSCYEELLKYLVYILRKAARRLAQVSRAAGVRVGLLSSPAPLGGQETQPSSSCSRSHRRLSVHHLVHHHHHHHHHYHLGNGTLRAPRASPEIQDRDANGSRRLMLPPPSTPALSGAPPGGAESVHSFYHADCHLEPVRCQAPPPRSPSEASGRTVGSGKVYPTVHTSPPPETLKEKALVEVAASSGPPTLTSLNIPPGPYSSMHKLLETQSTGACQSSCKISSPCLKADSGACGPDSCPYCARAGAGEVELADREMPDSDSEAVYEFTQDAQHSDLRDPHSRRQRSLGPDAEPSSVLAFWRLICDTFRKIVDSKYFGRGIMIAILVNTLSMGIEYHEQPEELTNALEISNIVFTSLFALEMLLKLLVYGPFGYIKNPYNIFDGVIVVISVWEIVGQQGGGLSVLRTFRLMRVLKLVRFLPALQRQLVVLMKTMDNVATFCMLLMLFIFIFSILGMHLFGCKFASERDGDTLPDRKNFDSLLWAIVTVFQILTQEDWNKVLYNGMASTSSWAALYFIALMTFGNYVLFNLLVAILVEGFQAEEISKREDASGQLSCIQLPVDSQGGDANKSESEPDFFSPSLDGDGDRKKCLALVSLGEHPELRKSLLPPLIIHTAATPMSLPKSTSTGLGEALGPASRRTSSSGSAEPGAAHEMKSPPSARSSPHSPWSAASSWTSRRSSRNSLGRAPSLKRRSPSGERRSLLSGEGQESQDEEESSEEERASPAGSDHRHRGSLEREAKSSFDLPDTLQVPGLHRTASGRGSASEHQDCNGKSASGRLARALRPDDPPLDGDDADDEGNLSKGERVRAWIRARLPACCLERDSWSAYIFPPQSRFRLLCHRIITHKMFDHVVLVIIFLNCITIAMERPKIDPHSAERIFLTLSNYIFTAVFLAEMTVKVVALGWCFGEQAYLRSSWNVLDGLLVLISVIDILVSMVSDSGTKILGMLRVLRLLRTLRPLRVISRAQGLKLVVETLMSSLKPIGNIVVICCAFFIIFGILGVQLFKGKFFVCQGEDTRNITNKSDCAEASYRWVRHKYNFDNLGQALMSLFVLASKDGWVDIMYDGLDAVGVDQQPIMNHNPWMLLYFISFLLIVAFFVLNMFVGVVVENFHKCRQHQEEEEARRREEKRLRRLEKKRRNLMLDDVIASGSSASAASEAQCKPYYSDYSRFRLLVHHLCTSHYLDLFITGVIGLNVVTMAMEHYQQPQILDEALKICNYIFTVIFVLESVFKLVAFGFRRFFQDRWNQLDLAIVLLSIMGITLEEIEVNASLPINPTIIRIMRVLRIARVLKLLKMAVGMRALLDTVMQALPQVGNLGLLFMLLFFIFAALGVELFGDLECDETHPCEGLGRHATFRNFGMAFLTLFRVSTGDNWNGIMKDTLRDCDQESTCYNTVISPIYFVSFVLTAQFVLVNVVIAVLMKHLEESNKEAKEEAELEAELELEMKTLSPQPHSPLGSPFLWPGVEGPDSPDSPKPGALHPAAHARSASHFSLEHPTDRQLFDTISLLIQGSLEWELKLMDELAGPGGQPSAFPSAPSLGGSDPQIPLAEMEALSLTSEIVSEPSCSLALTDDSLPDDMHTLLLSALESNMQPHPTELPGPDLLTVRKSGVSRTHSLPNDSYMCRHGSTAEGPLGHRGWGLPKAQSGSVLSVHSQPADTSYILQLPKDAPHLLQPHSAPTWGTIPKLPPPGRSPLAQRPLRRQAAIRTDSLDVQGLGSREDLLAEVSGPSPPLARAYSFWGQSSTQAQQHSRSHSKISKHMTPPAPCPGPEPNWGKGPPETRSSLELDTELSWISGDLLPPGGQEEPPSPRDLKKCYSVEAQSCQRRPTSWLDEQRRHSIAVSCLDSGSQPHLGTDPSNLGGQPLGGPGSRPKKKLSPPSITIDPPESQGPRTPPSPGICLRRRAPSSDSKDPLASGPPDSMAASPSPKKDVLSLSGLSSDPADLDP", "experiment": "Inhibition of human T-type calcium channel Cav3.1 expressed in CHO cells assessed as inhibition of calcium tail current at -60 mV holding potential measured after 150 secs by QPatch assay", "format": "cell-based", "outline": "as §1"}, "[4]": {"target": "T2, Voltage-dependent T-type calcium channel subunit alpha-1G", "experiment": "Inhibition of human T-type calcium channel Cav3.1 expressed in CHO cells assessed as inhibition of calcium tail current at -90 mV holding potential measured after 150 secs by QPatch assay", "format": "cell-based", "outline": "as §1"}, "[5]": {"target": "T3, Voltage-dependent T-type calcium channel subunit alpha-1H (Homo sapiens, UniProt O95180)", "T3 sequence (O95180 whole entry)": "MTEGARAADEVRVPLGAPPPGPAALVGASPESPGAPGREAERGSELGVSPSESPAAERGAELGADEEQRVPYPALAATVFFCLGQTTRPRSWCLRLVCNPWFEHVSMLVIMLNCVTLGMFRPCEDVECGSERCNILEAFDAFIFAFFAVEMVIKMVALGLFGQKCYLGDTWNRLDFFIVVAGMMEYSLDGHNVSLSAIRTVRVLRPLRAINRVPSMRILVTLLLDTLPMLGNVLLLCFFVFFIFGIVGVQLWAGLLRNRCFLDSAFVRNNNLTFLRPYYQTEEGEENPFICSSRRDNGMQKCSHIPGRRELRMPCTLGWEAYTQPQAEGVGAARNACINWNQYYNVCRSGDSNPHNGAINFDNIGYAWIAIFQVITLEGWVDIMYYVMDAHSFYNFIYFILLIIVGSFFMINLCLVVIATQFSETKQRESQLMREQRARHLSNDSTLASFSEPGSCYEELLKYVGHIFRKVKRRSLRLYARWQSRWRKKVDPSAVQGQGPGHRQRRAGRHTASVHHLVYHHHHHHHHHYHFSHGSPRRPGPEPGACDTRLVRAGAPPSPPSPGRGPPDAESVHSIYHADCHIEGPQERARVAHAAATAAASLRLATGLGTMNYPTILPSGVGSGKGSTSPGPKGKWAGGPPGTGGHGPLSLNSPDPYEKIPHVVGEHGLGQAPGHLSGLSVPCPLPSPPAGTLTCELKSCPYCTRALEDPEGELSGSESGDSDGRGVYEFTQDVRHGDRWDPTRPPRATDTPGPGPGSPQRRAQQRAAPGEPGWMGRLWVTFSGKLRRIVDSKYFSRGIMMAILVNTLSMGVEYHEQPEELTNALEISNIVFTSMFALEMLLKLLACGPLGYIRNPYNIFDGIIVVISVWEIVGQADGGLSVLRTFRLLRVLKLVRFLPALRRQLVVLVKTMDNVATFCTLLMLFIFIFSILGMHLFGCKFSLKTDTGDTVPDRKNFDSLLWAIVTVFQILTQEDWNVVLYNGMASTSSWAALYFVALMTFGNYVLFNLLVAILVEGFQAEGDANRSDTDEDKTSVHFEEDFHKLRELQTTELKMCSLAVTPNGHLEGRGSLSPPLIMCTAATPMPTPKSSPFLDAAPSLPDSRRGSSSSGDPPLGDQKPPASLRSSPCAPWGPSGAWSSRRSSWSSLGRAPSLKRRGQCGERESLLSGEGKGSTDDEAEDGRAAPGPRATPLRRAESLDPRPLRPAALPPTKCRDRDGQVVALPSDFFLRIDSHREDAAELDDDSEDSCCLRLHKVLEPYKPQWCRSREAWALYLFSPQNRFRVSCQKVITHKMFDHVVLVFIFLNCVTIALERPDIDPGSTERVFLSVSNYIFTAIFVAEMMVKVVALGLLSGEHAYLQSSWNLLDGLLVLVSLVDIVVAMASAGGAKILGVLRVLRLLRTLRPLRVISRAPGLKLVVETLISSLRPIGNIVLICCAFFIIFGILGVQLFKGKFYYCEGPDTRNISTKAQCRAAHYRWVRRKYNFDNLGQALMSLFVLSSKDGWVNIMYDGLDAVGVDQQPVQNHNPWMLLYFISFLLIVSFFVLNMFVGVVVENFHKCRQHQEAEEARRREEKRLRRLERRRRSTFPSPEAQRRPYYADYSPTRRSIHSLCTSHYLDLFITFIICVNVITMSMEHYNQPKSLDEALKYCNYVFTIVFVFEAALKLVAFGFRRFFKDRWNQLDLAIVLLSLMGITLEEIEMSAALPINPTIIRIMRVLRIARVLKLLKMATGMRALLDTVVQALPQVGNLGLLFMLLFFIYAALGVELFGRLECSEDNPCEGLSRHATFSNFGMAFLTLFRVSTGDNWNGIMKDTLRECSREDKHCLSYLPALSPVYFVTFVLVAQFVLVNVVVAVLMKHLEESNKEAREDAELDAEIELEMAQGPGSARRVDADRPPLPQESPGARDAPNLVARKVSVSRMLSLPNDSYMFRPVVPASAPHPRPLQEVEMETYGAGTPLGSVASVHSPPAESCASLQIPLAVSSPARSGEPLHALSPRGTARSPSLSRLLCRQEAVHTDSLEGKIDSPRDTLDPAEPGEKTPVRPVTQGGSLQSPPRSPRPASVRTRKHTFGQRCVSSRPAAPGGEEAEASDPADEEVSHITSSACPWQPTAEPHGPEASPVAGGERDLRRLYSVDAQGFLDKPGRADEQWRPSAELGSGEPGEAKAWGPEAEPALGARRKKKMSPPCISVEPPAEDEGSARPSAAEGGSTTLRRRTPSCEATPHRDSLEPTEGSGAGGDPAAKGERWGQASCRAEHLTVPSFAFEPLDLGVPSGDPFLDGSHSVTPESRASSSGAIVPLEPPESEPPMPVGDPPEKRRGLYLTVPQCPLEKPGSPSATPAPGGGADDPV", "experiment": "Inhibition of human T-type calcium channel Cav3.2 expressed in CHO cells assessed as inhibition of calcium tail current at -60 mV holding potential measured after 150 secs by QPatch assay", "format": "cell-based", "outline": "as §1"}, "[6]": {"target": "T3, Voltage-dependent T-type calcium channel subunit alpha-1H", "experiment": "Inhibition of human T-type calcium channel Cav3.2 expressed in CHO cells assessed as inhibition of calcium tail current at -90 mV holding potential measured after 150 secs by QPatch assay", "format": "cell-based", "outline": "as §1"}, "[7]": {"target": "T1, Voltage-dependent T-type calcium channel subunit alpha-1I", "experiment": "Inhibition of human T-type calcium channel Cav3.3 expressed in CHO cells assessed as inhibition of calcium tail current at -90 mV holding potential measured after 150 secs by QPatch assay", "format": "cell-based", "outline": "as §1"}, "Rattus norvegicus [8]": {"organism": "Rattus norvegicus", "experiment": "Inhibition of Wistar rat brain neuronal sodium channel assessed as peak inward current at 10 uM measured during last peak", "outline": "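Cortical neurons from E18 Wistar rat embryos, cultured 9-15 days, recorded by manual patch clamp from a holding potential of -80 mV. K+ currents: one 50-ms step to 0 mV, fast as peak outward and slow as end-of-pulse current. Na+ currents: train of fifteen 10-ms steps to 0 mV, peak inward current read at the first and last pulses. Effects read at least 180 s after application.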"}, "Cytochrome P450 2C9": {"target": "Cytochrome P450 2C9 (Homo sapiens, UniProt P11712)", "experiment": "Inhibition of CYP2C9 (unknown origin)", "format": "ADME"}, "Cytochrome P450 2D6": {"target": "Cytochrome P450 2D6 (Homo sapiens, UniProt P10635)", "experiment": "Inhibition of CYP2D6 (unknown origin)"}, "[9]": {"experiment": "Metabolic stability in human microsomes measured per mg protein", "format": "ADME, Microsome"}, "[10]": {"experiment": "Metabolic stability in rat microsomes measured per mg protein", "format": "ADME, Microsome"}, "[11]": {"experiment": "Clearance in Wistar rat plasma at 0.2 mg/kg, iv", "format": "ADME, organism-based", "outline": "(§2)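 Male Wistar rats dosed iv at 0.2 mg/kg or po at 2 mg/kg. In the inhibited arm, the broad CYP inhibitor aminobenzotriazol was given orally 2 h before dosing. Clearance, Vss and half-life derived from plasma concentrations after the iv dose; Cmax and Tmax from the po dose.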"}, "[12]": {"experiment": "Volume of distribution at steady state in Wistar rat plasma at 0.2 mg/kg, iv", "format": "ADME, organism-based", "settings": "read-out: Vdss"}, "[13]": {"experiment": "Cmax in Wistar rat plasma at 2 mg/kg, po", "format": "ADME, organism-based", "parameters": "dose 2 mg/kg, route oral", "outline": "as §2"}, "[14]": {"experiment": "Cmax in Wistar rat plasma at 2 mg/kg, po administered 2 hrs after aminobenzotriazol-treatment", "format": "ADME, organism-based", "parameters": "dose 2 mg/kg, route oral", "outline": "as §2"}, "[15]": {"experiment": "Cmax in Beagle dog plasma at 10 mg/kg, po", "format": "ADME, organism-based, Canis lupus familiaris", "parameters": "dose 10 mg/kg, route oral", "outline": "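Beagle dogs given a single oral dose of 10 mg/kg; plasma Cmax and Tmax determined.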"}, "[16]": {"experiment": "Oral bioavailability in Wistar rat plasma at 2 mg/kg administered 2 hrs after aminobenzotriazol-treatment", "format": "ADME, organism-based", "outline": "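Rats dosed orally with the CYP inhibitor aminobenzotriazol 2 h before the iv dose of 0.2 mg/kg. Oral dose was 2 mg/kg.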"}, "[17]": {"experiment": "Plasma concentration in Wistar rat at 100 mg/kg, po measured after 1 hr", "format": "ADME, organism-based"}, "[18]": {"experiment": "Plasma concentration in Wistar rat at 10 mg/kg, po measured after 1 hr", "format": "ADME, organism-based"}, "[19]": {"experiment": "Plasma concentration in Wistar rat at 10 mg/kg, po measured after 3 hrs", "format": "ADME, organism-based"}, "[20]": {"experiment": "Drug uptake in Wistar rat brain at 30 mg/kg, po measured after 1 hr", "format": "ADME, organism-based", "settings": "read-out: Drug uptake", "outline": "(§3)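 Male Wistar rats given oral doses of 10, 30 or 100 mg/kg. Plasma, brain and CSF collected at 1 h, and at 3 h for the 10 mg/kg dose; compound concentrations measured in each.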"}, "[21]": {"experiment": "Drug uptake in Wistar rat CSF at 30 mg/kg, po measured after 1 hr", "format": "ADME, organism-based, Cerebrospinal fluid", "settings": "read-out: Drug uptake", "outline": "as §3"}, "[22]": {"experiment": "Drug uptake in Wistar rat CSF at 10 mg/kg, po measured after 1 hr", "format": "ADME, organism-based, Cerebrospinal fluid", "settings": "read-out: Drug uptake", "outline": "as §3"}, "[23]": {"experiment": "Drug uptake in Wistar rat CSF at 10 mg/kg, po measured after 3 hrs", "format": "ADME, organism-based, Cerebrospinal fluid", "settings": "read-out: Drug uptake", "outline": "as §3"}, "[24]": {"experiment": "Fraction unbound in Wistar rat microsomes", "format": "ADME, Microsome"}, "Rattus norvegicus [25]": {"test_system": "Rattus norvegicus", "experiment": "Cardiovascular toxicity in spontaneously hypertensive rat assessed as reduction in mean […] pressure after 18 hrs at 100 mg/kg, po", "format": "organism-based", "settings": "in vivo", "outline": "(§4)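 Conscious, freely moving male spontaneously hypertensive rats with telemetry recording MAP, HR and ECG. Single oral dose (5 ml/kg) given as a suspension in 0.5% w/v methylcellulose in water, in the morning during the sleep phase. Vehicle controls run in parallel, n = 8 per group.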"}, "Rattus norvegicus [26]": {"test_system": "Rattus norvegicus", "experiment": "Cardiovascular toxicity in spontaneously hypertensive rat assessed as induction of AV block type 2 at 100 mg/kg, po by telemetry method", "format": "organism-based", "settings": "in vivo", "outline": "as §4"}, "[27]": {"experiment": "Unbound drug level in Wistar rat brain at 100 mg/kg, po measured after 1 hr", "format": "ADME, organism-based", "settings": "in vivo"}, "[28]": {"experiment": "Drug uptake in Wistar rat assessed as unbound drug level measured after 1 hr", "format": "ADME", "settings": "in vivo"}, "Rattus norvegicus [29]": {"test_system": "Rattus norvegicus", "experiment": "Anticonvulsant activity in WAG/Rij rat model of generalized nonconvulsive absence-like epilepsy assessed as decrease in duration of spontaneous seizures at 100 mg/kg, po administered as single dose at beginning of nocturnal active phase measured over 4 hrs by radiotelometry relative to vehicle control"}}, "data": [{"smiles": "O=C(Nc1ccc(F)cc1)N1N=C(c2ccncc2)CC1c1ccc(F)cc1", "note": "(configuration not stated)", "values": [{"measurement": "IC50", "setting": "[1]", "value": 2000, "unit": "nM"}, {"measurement": "IC50", "setting": "[2]", "value": 6400, "unit": "nM"}, {"measurement": "Papp B→A at 1 µM", "setting": "MDR1", "value": 44, "unit": "×10⁻⁶ cm/s"}, {"measurement": "IC50", "setting": "[3]", "value": 450, "unit": "nM"}, {"measurement": "IC50", "setting": "[4]", "value": 1800, "unit": "nM"}, {"measurement": "IC50", "setting": "[5]", "value": 220, "unit": "nM"}, {"measurement": "IC50", "setting": "[6]", "value": 1700, "unit": "nM"}, {"measurement": "IC50", "setting": "[7]", "value": 7000, "unit": "nM"}, {"measurement": "inhibition", "setting": "Rattus norvegicus [8]", "value": 26, "unit": "%"}, {"measurement": "IC50", "setting": "Cytochrome P450 2C9", "value": 1800, "unit": "nM"}, {"measurement": "IC50", "setting": "Cytochrome P450 2D6", "value": 44000, "unit": "nM"}, {"measurement": "microsomal CLint", "setting": "[9]", "value": 21, "unit": "µL/min/mg"}, {"measurement": "microsomal CLint", "setting": "[10]", "value": 104, "unit": "µL/min/mg"}, {"measurement": "clearance", "setting": "[11]", "value": 110, "unit": "mL/min/kg"}, {"measurement": "Vd", "setting": "[12]", "value": 23, "unit": "L/kg"}, {"measurement": "Cmax", "setting": "[13]", "value": 27, "unit": "nM"}, {"measurement": "Cmax", "setting": "[14]", "value": 150, "unit": "nM"}, {"measurement": "Cmax", "setting": "[15]", "value": 160, "unit": "nM"}, {"measurement": "bioavailability", "setting": "[16]", "value": 100, "unit": "%"}, {"measurement": "concentration at 1 h", "setting": "[17]", "value": 1230, "unit": "nM"}, {"measurement": "concentration at 1 h", "setting": "[18]", "value": 270, "unit": "nM"}, {"measurement": "concentration at 3 h", "setting": "[19]", "value": 290, "unit": "nM"}, {"measurement": "concentration at 1 h", "setting": "[20]", "value": 2570, "unit": "nM"}, {"measurement": "concentration at 1 h", "setting": "[21]", "value": 47, "unit": "nM"}, {"measurement": "concentration at 1 h", "setting": "[22]", "value": 19, "unit": "nM"}, {"measurement": "concentration at 3 h", "setting": "[23]", "value": 29, "unit": "nM"}, {"measurement": "fraction unbound", "setting": "[24]", "value": 0.5}, {"measurement": "Activity", "setting": "Rattus norvegicus [25]", "value": "Non-Toxic"}, {"measurement": "Activity", "setting": "Rattus norvegicus [26]", "value": "Toxic"}, {"measurement": "Drug uptake(free)", "setting": "[27]", "value": 128, "unit": "nM"}, {"measurement": "Drug uptake(free)", "setting": "[28]", "value": 37, "unit": "nM"}, {"measurement": "inhibition in vivo at 100 mg/kg", "setting": "Rattus norvegicus [29]", "value": "> 99", "unit": "%"}]}]}
